Data as given in ChEMBL document CHEMBL1154150, “Synthesis and anticonvulsant activity of some new bishydrazones derived from 3,4-dipropyloxythiophene” (Eur J Med Chem, 2009).
Activity calls are given as the source filed them.

Tests used:
Mus musculus [1] = assay: Anticonvulsant activity in CF1 mouse assessed as protection against maximal electroshock-induced seizures at 100 mg/kg, ip after 0.5 hrs; assay type: functional, organism-based; design: dose 100 mg/kg
In short: (§1)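 Male CF-1 albino mice (18–25 g), dosed i.p. at 30, 100 or 300 mg/kg in 0.5% methyl cellulose/water or PEG 200 (0.01 ml/g); tested at intervals after dosing; protection = abolition of hind limb tonic extensor component of MES seizure; scored as protected/tested.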

Mus musculus [2] = assay: Neurotoxicity in CF1 mouse at 30 mg/kg, ip after 4 hrs by rotarod test; assay type: toxicity, organism-based; design: dose 30 mg/kg, route intraperitoneal; settings: in vivo
In short: (§2)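 Rotorod neurotoxicity in male CF-1 mice (18–25 g) after i.p. compound in 0.5% methyl cellulose/water or PEG 200 at 30, 100 or 300 mg/kg; reported as number showing toxicity/number tested.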

Mus musculus [3] = assay: Anticonvulsant activity in CF1 mouse assessed as protection against maximal electroshock-induced seizures at 30 mg/kg, ip after 4 hrs; assay type: functional, organism-based; design: dose 30 mg/kg; in short: as §1
Mus musculus [4] = assay: Neurotoxicity in CF1 mouse at 30 mg/kg, ip after 0.5 hrs by rotarod test; assay type: toxicity, organism-based; design: dose 30 mg/kg, route intraperitoneal; settings: in vivo; in short: as §2
Mus musculus [5] = assay: Anticonvulsant activity in CF1 mouse assessed as protection against maximal electroshock-induced seizures at 300 mg/kg, ip after 0.5 hrs; assay type: functional, organism-based; design: dose 300 mg/kg; in short: as §1
Mus musculus [6] = assay: Neurotoxicity in CF1 mouse at 300 mg/kg, ip after 4 hrs by rotarod test; assay type: toxicity, organism-based; design: dose 300 mg/kg, route intraperitoneal; settings: in vivo; in short: as §2
Mus musculus [7] = assay: Neurotoxicity in CF1 mouse at 300 mg/kg, ip after 0.5 hrs by rotarod test; assay type: toxicity, organism-based; design: dose 300 mg/kg, route intraperitoneal; settings: in vivo; in short: as §2
Mus musculus [8] = assay: Anticonvulsant activity in CF1 mouse assessed as protection against subcutaneous metrazole-induced seizures at 30 mg/kg, ip after 4 hrs; assay type: functional, organism-based; design: dose 30 mg/kg
Mus musculus [9] = assay: Anticonvulsant activity in CF1 mouse assessed as protection against maximal electroshock-induced seizures at 30 mg/kg, ip after 0.5 hrs; assay type: functional, organism-based; design: dose 30 mg/kg; in short: as §1
Mus musculus [10] = assay: Anticonvulsant activity in CF1 mouse assessed as protection against subcutaneous metrazole-induced seizures at 300 mg/kg, ip after 0.5 hrs; assay type: functional, organism-based; design: dose 300 mg/kg
Mus musculus [11] = assay: Anticonvulsant activity in CF1 mouse assessed as protection against subcutaneous metrazole-induced seizures at 100 mg/kg, ip after 4 hrs; assay type: functional, organism-based; design: dose 100 mg/kg
Mus musculus [12] = assay: Anticonvulsant activity in CF1 mouse assessed as protection against maximal electroshock-induced seizures at 100 mg/kg, ip after 4 hrs; assay type: functional, organism-based; design: dose 100 mg/kg; in short: as §1
Mus musculus [13] = assay: Anticonvulsant activity in CF1 mouse assessed as protection against subcutaneous metrazole-induced seizures at 300 mg/kg, ip after 4 hrs; assay type: functional, organism-based; design: dose 300 mg/kg
Mus musculus [14] = assay: Neurotoxicity in CF1 mouse at 100 mg/kg, ip after 4 hrs by rotarod test; assay type: toxicity, organism-based; design: dose 100 mg/kg, route intraperitoneal; settings: in vivo; in short: as §2
Mus musculus [15] = assay: Anticonvulsant activity in CF1 mouse assessed as protection against maximal electroshock-induced seizures at 300 mg/kg, ip after 4 hrs; assay type: functional, organism-based; design: dose 300 mg/kg; in short: as §1
Mus musculus [16] = assay: Neurotoxicity in CF1 mouse at 100 mg/kg, ip after 0.5 hrs by rotarod test; assay type: toxicity, organism-based; design: dose 100 mg/kg, route intraperitoneal; settings: in vivo; in short: as §2
Mus musculus [17] = assay: Anticonvulsant activity in CF1 mouse assessed as protection against subcutaneous metrazole-induced seizures at 30 mg/kg, ip after 0.5 hrs; assay type: functional, organism-based; design: dose 30 mg/kg
Mus musculus [18] = assay: Anticonvulsant activity in CF1 mouse assessed as protection against subcutaneous metrazole-induced seizures at 100 mg/kg, ip after 0.5 hrs; assay type: functional, organism-based; design: dose 100 mg/kg

Measured: Activity

CCCOc1c(C(=O)N/N=C\c2cccs2)sc(C(=O)N/N=C/c2cccs2)c1OCCC
Toxic: Mus musculus [6] | Mus musculus [7] | Mus musculus [16]
Non-toxic: Mus musculus [2] | Mus musculus [4] | Mus musculus [14]
not listed: Mus musculus [18]
inactive: all other assays above

CCCOc1c(C(=O)NN=C2CC(C)Sc3sc(S(N)(=O)=O)cc32)sc(C(=O)NN=C2CC(C)Sc3sc(S(N)(=O)=O)cc32)c1OCCC (stereo unspecified)
Toxic: Mus musculus [6] | Mus musculus [7] | Mus musculus [16]
Non-toxic: Mus musculus [2] | Mus musculus [4] | Mus musculus [14]
inactive: all other assays above

CCCOc1c(C(=O)N/N=C(\C)c2cc3ccccc3oc2=O)sc(C(=O)N/N=C(\C)c2cc3ccccc3oc2=O)c1OCCC
Toxic: Mus musculus [6] | Mus musculus [7] | Mus musculus [16]
Non-toxic: Mus musculus [2] | Mus musculus [4] | Mus musculus [14]
not listed: Mus musculus [15]
inactive: all other assays above

CCCOc1c(C(=O)NN=C2CCCC2)sc(C(=O)NN=C2CCCC2)c1OCCC
Non-toxic: Mus musculus [2] | Mus musculus [4] | Mus musculus [6] | Mus musculus [7] | Mus musculus [14] | Mus musculus [16]
not listed: Mus musculus [15]
inactive: all other assays above

CCCOc1c(C(=O)N/N=C\c2ccc([N+](=O)[O-])o2)sc(C(=O)N/N=C/c2ccc([N+](=O)[O-])o2)c1OCCC
Non-toxic: Mus musculus [2]
Toxic: Mus musculus [6] | Mus musculus [7] | Mus musculus [14] | Mus musculus [16]
not listed: Mus musculus [4] | Mus musculus [18]
inactive: all other assays above

CCCC/C=N/NC(=O)c1sc(C(=O)N/N=C/CCCC)c(OCCC)c1OCCC
Non-toxic: Mus musculus [2] | Mus musculus [4] | Mus musculus [6] | Mus musculus [14]
Toxic: Mus musculus [7] | Mus musculus [16]
not listed: Mus musculus [18]
inactive: all other assays above

CCCOc1c(C(=O)N/N=C(\C)c2c[nH]c3ccccc23)sc(C(=O)N/N=C(\C)c2c[nH]c3ccccc23)c1OCCC
Non-toxic: Mus musculus [2] | Mus musculus [4] | Mus musculus [6] | Mus musculus [7] | Mus musculus [14] | Mus musculus [16]
inactive: all other assays above

CCCOc1c(C(=O)N/N=C(\C)c2ccc[nH]2)sc(C(=O)N/N=C(\C)c2ccc[nH]2)c1OCCC
Non-toxic: Mus musculus [2] | Mus musculus [4] | Mus musculus [6] | Mus musculus [7] | Mus musculus [14] | Mus musculus [16]
inactive: all other assays above

CCCOc1c(C(=O)N/N=C/c2ccc3cc(OC)ccc3c2)sc(C(=O)N/N=C/c2ccc3cc(OC)ccc3c2)c1OCCC
Non-toxic: Mus musculus [2] | Mus musculus [4] | Mus musculus [6] | Mus musculus [7] | Mus musculus [14] | Mus musculus [16]
inactive: all other assays above

CCCOc1c(C(=O)N/N=C(\C)c2ccccc2)sc(C(=O)N/N=C(\C)c2ccccc2)c1OCCC
Non-toxic: Mus musculus [2] | Mus musculus [4] | Mus musculus [6] | Mus musculus [7] | Mus musculus [14] | Mus musculus [16]
not listed: Mus musculus [15]
inactive: all other assays above

CCCOc1c(C(=O)N/N=C(/c2ccccc2)c2ccncc2)sc(C(=O)N/N=C(\c2ccccc2)c2ccncc2)c1OCCC
Non-toxic: Mus musculus [2] | Mus musculus [4] | Mus musculus [6] | Mus musculus [7] | Mus musculus [14] | Mus musculus [16]
not listed: Mus musculus [1] | Mus musculus [8]
inactive: all other assays above

CCCOc1c(C(=O)N/N=C(\C)c2nccs2)sc(C(=O)N/N=C(\C)c2nccs2)c1OCCC
Non-toxic: Mus musculus [2] | Mus musculus [4] | Mus musculus [6] | Mus musculus [7] | Mus musculus [14] | Mus musculus [16]
not listed: Mus musculus [1]
inactive: all other assays above
